PubChem BioAssay
Inconclusive results are not listed. The source made the active and inactive calls.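 How the source made its calls, unless noted: active means growth inhibition above 25% in both replicates, a cutoff set 3 SD above the mean; inconclusive means above 25% in only one replicate; inactive means the rest.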

Assays:
[1] = S. cerevisiae growth inhibition in permissive medium (OD615), pilot counter-assay for S. cerevisiae lifespan shortening project, permissive growth control (AID 705); settings: OD615, 24 h, at 10 µM, stronger effect = higher value
Outline: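 System: Engineered DeaD yeast | Buffer or medium: SC raffinose/galactose permissive medium | Incubation: Cells pre-grown 4 h, then 24 h compound exposure, 30 °C humidified | Measured by: Absorbance (optical density) at 615 nm | Read-out: Reduction in yeast growth (OD615)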

[2] = S. cerevisiae growth inhibition in restrictive medium, OD615, pilot screen, restrictive growth control, yeast lifespan reduction project (AID 706;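 active means growth inhibition above a set limit, 3 SD over mean compound inhibition, in both replicates, cut at about 43% in these data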;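 further: modified DeaD lifespan yeast strain shifted to restrictive glucose medium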); settings: OD615, 48 h, at 10 µM, stronger effect = higher value
Outline: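 Material: modified S. cerevisiae; Medium: glucose-based CSMM-D restrictive medium; Compound dosing: one concentration, 10 µM final, 0.25% DMSO; Incubation: 48 h compound exposure at 30 °C; Measured by: OD615.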

[3] = doxorubicin toxicity protection in MRP-1 cells – H69AR cells, CellTiter-Glo, duplicate, MRP-1 activator project, pilot screen (AID 807;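 active means viability increase at or above a cutoff of the median across tested compounds plus 3 SD, cut at about 8.5% in these data, passing the limit was not always enough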;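 further: compound pretreatment 18-22 h then 72 h combined with doxorubicin; 0% = doxorubicin alone and 100% = vehicle without doxorubicin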); settings: H69AR viability with doxorubicin, CellTiter-Glo luminescence; at 10 µM; stronger effect = higher value
[4] = viability of HCT116 without oncogenic beta-catenin – human colon tumor cells, pilot screen (AID 823;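 active means cell viability at or below a set limit in both duplicate runs, the limit being the all-compound median minus 4 SD, cut at about 23% in these data, passing the limit was not always enough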;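 further: 0% = wells killed by 20 µM Hyamine and 100% = untreated DMSO cell wells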); settings: HCT116 beta-catenin knockout viability, CellTiter-Glo, 60 h; at 10 µM; stronger effect = lower value
[5] = viability of PTEN-null HCT116 cells – cell-based, HCT116 clonal line, CellTiter-Glo, pilot screen (AID 824;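 active means viability at or below 27.92% in each of two runs, the all-compound median minus 4 SD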;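 further: 0% = 20 µM Hyamine control and 100% = vehicle cell control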); settings: HCT116 PTEN-deleted viability, 60 h, at 10 µM, stronger effect = lower value
[6] = RAM pathway blockade in budding yeast – dse1pr::URA3 reporter, 5-FOA selection, pilot screen (AID 869;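 active means inhibition over a set limit, the all-compound mean plus 3 SD, in both replicate runs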;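 further: 0% = DMSO wells with no growth and 100% = 10 µM 1-NA-PP1 with full growth; RAM network block rescues cells from 5-FOA so hits raise OD615 growth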); settings: S. cerevisiae dse1pr::URA3 5-FOA growth, OD615, 2 d; at 10 µM; stronger effect = higher value; strain carries analog-sensitive mutant Cbk1 kinase
[7] = RAM signaling pathway blockade in yeast – S. cerevisiae, Pdr1DBD-CYC8 efflux-inhibited sensitized strain, primary screen (AID 1298;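 active means RAM network inhibition above 8.4% in each of two replicates, 3 SD over the compound average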;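 further: 0% = DMSO untreated cells without growth and 100% = 10 µM 1-NA-PP1 full growth; higher means more yeast growth rescued from 5-FOA killing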); settings: S. cerevisiae cbk1-as DSE1-URA3 strain, 5-FOA growth OD615, 2 d; at 50 µM; stronger effect = higher value

Cc1cc(NC(=O)CSc2nnc(Cn3c(=O)sc4ccccc43)n2-c2ccccc2C)no1
inactive: growth inhibition [1] -0.97% | growth inhibition [2] -2.43% | viability increase [3] -1.05% | viability [4] 89% | viability [5] 87% | inhibition [6] 1.27% | RAM network inhibition [7] 7.59%

CC1CC(NC(=O)CCn2c(=O)oc3ccccc32)CC(C)(C)C1 (stereo unspecified)
inactive: growth inhibition [1] 1.98% | growth inhibition [2] -2.1% | viability increase [3] -1.55% | viability [4] 97.1% | viability [5] 102% | inhibition [6] 1.02% | RAM network inhibition [7] 4.18%

CS(=O)(=O)NCCCc1ccccc1
inactive: growth inhibition [1] -3.13% | growth inhibition [2] 9.6% | viability increase [3] -1.36% | viability [4] 96.6% | viability [5] 94.5% | inhibition [6] 0.325% | RAM network inhibition [7] -0.88%

CCOC(=O)C1CCN(C(=O)C2c3ccccc3C(=O)N(C)C2c2ccc(OC)cc2)CC1 (stereo unspecified)
inactive: growth inhibition [1] -7.75% | growth inhibition [2] -16.1% | viability increase [3] -4.5% | viability [4] 76.3% | viability [5] 85.8% | inhibition [6] 2.1% | RAM network inhibition [7] 1.79%

CN1CCN(C(=O)c2cc3c(s2)-c2ccccc2S(=O)(=O)C3)CC1
inactive: growth inhibition [1] -2.05% | growth inhibition [2] -0.515% | viability increase [3] -1.76% | viability [4] 103% | viability [5] 98.5% | inhibition [6] 1.8% | RAM network inhibition [7] 0.72%

COc1cccc(C2NC(=O)NC(C)=C2C(=O)OCCSC)c1OC (stereo unspecified)
inactive: growth inhibition [1] -3.21% | growth inhibition [2] -16.4% | viability increase [3] -0.87% | viability [4] 93.7% | viability [5] 90.6% | inhibition [6] 1.07% | RAM network inhibition [7] 2.02%

Cn1cc(SCC(=O)NCC2CCCO2)c2ccccc21 (stereo unspecified)
inactive: growth inhibition [1] -3.53% | growth inhibition [2] 2.04% | viability increase [3] -2.67% | viability [4] 94.9% | viability [5] 93.2% | inhibition [6] 1.21% | RAM network inhibition [7] 0.31%

O=C1Nc2cc(Cl)cnc2N2CCCC12 (stereo unspecified)
inactive: growth inhibition [1] -2.57% | growth inhibition [2] 8.33% | viability increase [3] -0.67% | viability [4] 97.7% | viability [5] 101% | inhibition [6] 0.905% | RAM network inhibition [7] 0%

Cn1cccc1Cc1nnc(SCC(=O)NC2CCCCC2)n1-c1ccc(F)cc1
inactive: growth inhibition [1] 1.67% | growth inhibition [2] -4.1% | viability increase [3] -1.86% | viability [4] 95.4% | viability [5] 96.7% | inhibition [6] 1.08% | RAM network inhibition [7] 4.28%

COc1cccc(CNC(=O)c2ccc(NC(=O)C3CCCO3)cc2)c1 (stereo unspecified)
inactive: growth inhibition [1] -23.1% | growth inhibition [2] -16.5% | viability increase [3] 0.53% | viability [4] 95.1% | viability [5] 97.2% | inhibition [6] 1.14% | RAM network inhibition [7] 7.03%

O=C(CN1C2=NCCCN2c2ccccc21)c1cccs1
inactive: growth inhibition [1] 1.83% | growth inhibition [2] -10.1% | viability increase [3] -3.27% | viability [4] 95.7% | viability [5] 92.1% | inhibition [6] 0.695% | RAM network inhibition [7] 4.72%

Cn1c(=O)oc2cc(S(=O)(=O)NCc3ccccn3)ccc21
inactive: growth inhibition [1] -20.9% | growth inhibition [2] -20.2% | viability increase [3] 0.44% | viability [4] 96.5% | viability [5] 101% | inhibition [6] 3.3% | RAM network inhibition [7] 4.32%

CC(C)(Oc1ccc(Cl)cc1)C(=O)Nc1cccnc1
inactive: growth inhibition [1] -4.86% | growth inhibition [2] -6.65% | viability increase [3] -3.43% | viability [4] 92.6% | viability [5] 83.1% | inhibition [6] 0.405% | RAM network inhibition [7] 1.94%

Oc1cnn(-c2ccccc2)c1
inactive: growth inhibition [1] -0.88% | growth inhibition [2] 3.54% | viability increase [3] -5.6% | viability [4] 92.8% | viability [5] 94.3% | inhibition [6] 0.91% | RAM network inhibition [7] -0.83%

O=C1C(C=NCc2cccnc2)=C(O)c2ccccc21
inactive: growth inhibition [1] -6.25% | growth inhibition [2] -0.095% | viability increase [3] -2.11% | viability [4] 94.1% | viability [5] 93.4% | inhibition [6] 1.67% | RAM network inhibition [7] 2.36%

O=C(CCNS(=O)(=O)c1cccc2nonc12)NCc1cccs1
inactive: growth inhibition [1] -0.555% | growth inhibition [2] -14.2% | viability increase [3] -1.88% | viability [4] 96.3% | viability [5] 89.1% | inhibition [6] 2.46% | RAM network inhibition [7] 1.92%

Cc1cc(NS(=O)(=O)c2ccccc2)c(C)c(Cl)c1O
inactive: growth inhibition [1] -8.22% | growth inhibition [2] -15.3% | viability increase [3] -4.31% | inhibition [6] 2.38% | RAM network inhibition [7] 6.4%
active: viability [4] 1.97% | viability [5] 3.14%

COc1ccc(CCNC(=O)COC(=O)c2cnc(C)cn2)cc1OC
inactive: growth inhibition [1] -8.52% | growth inhibition [2] -14.6% | viability increase [3] 1.73% | viability [4] 106% | viability [5] 100% | inhibition [6] 0.395% | RAM network inhibition [7] 2.42%
